Screens: PubChem, several laboratories
ABCB1 block: ABCB1 efflux pump inhibitors, primary screen, cell-based, multiplex, flow cytometry, ABCG2 counter-screen. ATP-dependent translocase ABCB1 (Homo sapiens), P08183. CCRF-Adr cells, JC-1 efflux. inhibition, % at 6.6 µM. 190,000 compounds, 0.067% hits. AID 1326, 2008; in the data active = inhibition above about 40%;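 note: 0% = vehicle and 100% = reference inhibitor; higher value means more JC-1 retained so stronger ABCB1 efflux block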
WT yeast gro inh: growth inhibition of WT strain, primary screen, mitochondrial fusion inhibitor project, WT and mutant strains, chemical genetic; inhibition, % at 10 µM; mitochondrial fusion phenotypic screen; 190,000 compounds, 2.1% hits; AID 1362, 2008; in the data active = inhibition above about 58%; tested in S. cerevisiae
MEKK2 WT-MEK5: modulators of MEK5 binding to wildtype MEKK2, primary screen, biochemical, multiplex bead flow cytometry, Alexa488-MEK5; AID 1531, 2009; 290,000 compounds, 1.1% hits; Mitogen-activated protein kinase kinase kinase 2 (Homo sapiens), Q9Y2U5; Alexa488-MEK5 binding to MEKK2 WT; actives lie on both sides; binding response (% of control), % at 10 µM; in the data active = binding response below about 67% or above about 130%
MEKK2mut PB1 HTS: MEK5 binding signal on mutant MEKK2 PB1, primary screen, biochemical, multiplex bead flow cytometry, Alexa488-MEK5; Alexa488-MEK5 binding to MEKK2 mutant; 290,000 compounds, 0.35% hits; percent response, % at 10 µM; in the data active = percent response above about 24%, passing the limit was not always enough
MEKK3 PB1 HTS: modulators of MEKK3-MEK5 PB1 binding, primary screen, biochemical, wildtype MEKK3, multiplex bead flow cytometry, Alexa488-MEK5 | Mitogen-activated protein kinase kinase kinase 3 (Homo sapiens), Q99759 | bead-based flow cytometry, Alexa488-MEK5 binding to MEKK3; actives lie on both sides; 0 = blocked by unlabeled MEK5, 100 = vehicle | binding response (% of control), % at 10 µM | 290,000 compounds, 1.4% hits | AID 1529, 2009;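 active = binding response more than 3 SD above or below the average of its plate-row segment, actives on both sides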;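 note: Alexa488 bead fluorescence after subtracting the streptavidin-only scavenger bead signal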
ABCG2 block: ABCG2 efflux pump inhibitors, primary screen, multiplex with ABCB1, IgMXP3 cells, flow cytometry | Broad substrate specificity ATP-binding cassette transporter ABCG2 (Homo sapiens), Q9UNQ0 | JC-1 efflux | inhibition, % at 6.6 µM | 190,000 compounds, 0.1% hits;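 active = inhibition above 80%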;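 note: 0% = DMSO and 100% = nicardipine control wells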
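Test system: IgMXP3 cells (ABCG2) mixed with DDAO far-red-labelled CCRF-Adr cells (ABCB1). Reagent: JC-1 transporter substrate. Compound dosing: single test compound dose, 6.6 µM final. Times: 10 min compound exposure, 25 °C. Detection: flow cytometry of retained JC-1 fluorescence. Read-out basis: efflux inhibition in percent versus controls. Controls: nicardipine and DMSO wells.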
Starred values were filed as active, the others as inactive; . = no result given; [ ] = dose if it differs, or a comment. The list is not random: actives were taken first. Their share in the collection is about 3.5%.

SMILES | ABCB1 block | WT yeast gro inh | MEKK2 WT-MEK5 | MEKK2mut PB1 HTS | MEKK3 PB1 HTS | ABCG2 block
Cc1ccc(C)c(Nc2ncccc2C(=O)NCc2cccs2)c1 | 0 | 64* | 93 | -2 | 90 | 23
CCc1ccccc1N(CC)C(=O)CCc1nc(-c2ccc(C)cc2)no1 | 1 | 72* | 105 | 7 | 104 | 28
COc1ccc(N2CCN(c3c(S(=O)(=O)c4ccccc4)cnc4ccc(OC)cc34)CC2)cc1 | 34 | 76* | 102 | -3 | 103 | 45
CC(C)(C)C(=O)NC(=S)NNC(=O)c1ccc(-c2ccccc2)cc1 | -1 | 67* | 76 | -16 | 86 | -3
COc1ccc(N2CCN(C(=O)CCCSc3nc4ccccc4[nH]3)CC2)cc1 | 1 | . | 105 | 2 | 101 | 6
O=S(Cc1ccc(Br)cc1)Cc1nnc(SCc2ccc(Br)cc2)n1-c1ccccc1 (configuration not stated) | -2 | 82* | 91 | -4 | 87 | -13
COc1ccc(N2CCN(S(=O)(=O)c3cn(C)cn3)CC2)cc1 | . | . | 99 | 1 | 98 | .
COc1ccc(CN2CCOCCOCCOCCOCC2)cc1 | . | . | -3.0* | 19 | 94 | .
COc1cccc(-c2csc(NC(=O)C3CC3)n2)c1 | -1 | -1 | 106 | 2 | 109 | -2
COC(=O)CN1C(=O)C2(OCCCO2)c2ccccc21 | 1 | -1 | 104 | 3 | 100 | 3
COc1ccc(OC)c(NC(=O)COC(=O)Cc2ccc(-c3ccccc3)cc2)c1 | 1 | 34 | 104 | 9 | 100 | 8
CC(C)NC(=O)Cn1cc(S(=O)(=O)N2CCCC2)c(S(=O)(=O)N2CCCC2)c1 | . | . | 98 | -4 | 99 | .
O=C(Nc1ccccc1N1CCCCC1)c1cccc([N+](=O)[O-])c1 | 3 | 78* | 92 | -3 | 100 | 17
O=S(=O)(Nc1ccc(N=Nc2ccc(O)c3ccccc23)cc1)c1ccccc1 | 0 | 59* | 87 | 1 | 87 | -4
O=C(O)CNC(=S)N(Cc1ccccc1)Cc1cccs1 | 0 | 0 | 63 | -13 | 54 | 0
Cc1ccc(CN=Cc2[nH]c3ccc(Br)c(Cl)c3c2O)cc1 | 7 | 64* | 93 | -2 | 97 | 16
CN(C)CCCN(C(=O)COc1ccccc1)c1nc2cc3c(cc2s1)OCO3 | . | . | 118 | 13 | 101 | .
CCCC1=NN2C(=N)/C(=C\c3ccc(OCCOc4ccc(NC(C)=O)cc4)c(OC)c3)C(=O)N=C2S1 | . | . | 107 | 12 | 111 | .
CCC(=O)Nc1ccc(-c2nnc(SCc3ccc(C(=O)Nc4nccs4)cc3)n2CC)cc1 | 0 | 60* | 103 | 1 | 100 | 2
Cn1ncc(Cl)c(Oc2ccccc2)c1=O | 0 | 52 | 103 | 3 | 103 | 1
N#Cc1ccccc1CSc1nc2ccsc2c(=O)n1Cc1ccccn1 | 2 | 25 | 100 | -1 | 104 | 5
CN1CCS/C1=C/C=C1/SC(=S)N(Cc2ccccc2)C1=O | 5 | -11 | 69 | -2 | 95 | 15
COc1cc(OC)nc(Oc2ccccc2C(=O)Oc2cccc(C)c2)n1 | 1 | 60* | 104 | 1 | 106 | 6
Cc1nc(C(=O)N2CCc3c([nH]c4ccccc34)C2c2cc(F)ccc2F)cs1 (configuration not stated) | 1 | 75* | 92 | -9 | 95 | 3
Cc1ccc(-n2nc3c(c2NC(=O)c2c(-c4ccccc4Cl)noc2C)CSC3)cc1 | 1 | 32 | 93 | -5 | 93 | 1
CCN(CC)CCNc1ncnc2c1sc1nc(N3CCCC3)c3c(c12)CC(C)(C)OC3 | 3 | 3 | 150* | 32 | 110 | 5
CCn1c2ccccc2c2nnc(SCc3ccccc3)nc21 | 2 | 58* | 111 | 9 | 121 | 21
N#CC(C#N)=c1ccc2c(c1)N1C3=C(CCCC3)CC3CCCCC31N=2 (configuration not stated) | 8 | 73* | 99 | 6 | 105 | 9
CC1=CC(C)(C)N(S(=O)(=O)c2ccc(C)cc2)c2cc(C)ccc21 | 1 | 76* | 101 | -7 | 100 | 3
